Measurements from publication PMC9058365 (RSC Advances, 2020).

Columns and labels:
[1] = system: diabetic rabbits (streptozotocin); assay: In vivo anti-diabetic study; parameters: species or system rabbit; settings: at 4 h, subcutaneous injection, n = 3
How it was run: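 Male New Zealand albino rabbits (1.5–2.0 kg) made diabetic by intravenous streptozotocin (65 mg kg−1, in citrate buffer pH 5.0) given in the evening for three days. Baseline blood glucose was taken on day 1 after overnight fasting. Blood glucose was followed over time and expressed as % of initial level, n = 3 per group.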

Pharmacokinetic study = format: in vivo; settings: rabbit plasma, n = 3; for T max: 5 IU kg^−1, HPLC; for AUC0–12: 5 IU kg^−1, trapezoidal method, mean ± SD
[2] = system: New Zealand albino rabbits; assay: In vivo tolerance study; settings: rabbit eye, scale 0-3, n = 3
How it was run: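 Male New Zealand albino rabbits (1.5–2.0 kg) free of ocular inflammation, housed at 25 ± 2 °C, 75% RH, 12:12 h light cycle. Nine animals were split into three groups of three. […] Macroscopic signs were graded at 0.5, 4.0 and 16.0 h, and scores were summed into an overall irritation index.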

[3] = rabbits, administered topically via ocular route; ref 25 (Yamamoto et al., 1989); cited from earlier work
[4] = 0.5 h after single instillation of 50 μl
[5] = 4.0 h after single instillation of 50 μl
[6] = 16.0 h after single instillation of 50 μl

For “Subcutaneous insulin injection: subcutaneous injection of human insulin solution”, the “drop in blood glucose level” value [1] was 71.08 ± 3.24, the T max (Pharmacokinetic study; subcutaneous injection) was 30 min and the “AUC0–12” value (Pharmacokinetic study; subcutaneous injection) was 197380 ± 2760 ng·h/mL.

Insulin [Plain insulin solution] showed a Conjunctiva grade [2, 4] of 0, a Cornea grade [2, 4] of 0 and a Discharge grade [2, 4] of 0. For the same substance, the Lids grade [2, 4] was 0, the Conjunctiva grade [2, 5] was 0 and the Cornea grade [2, 5] was 0. For the same substance, the Discharge grade [2, 5] was 1, the Discomfort grade [2, 5] was 0 and the Lids grade [2, 5] was 0. The Conjunctiva grade [2, 6] was 0, the Cornea grade [2, 6] was 0 and the Discharge grade [2, 6] was 0. The Discomfort grade [2, 6] was 0, the Lids grade [2, 6] was 0 and the T max (Pharmacokinetic study; ocular instillation) was 19.8 min. The “AUC0–12” value (Pharmacokinetic study; ocular instillation) was 1870 ± 1700 ng·h/mL.

For insulin, the bioavailability [3] is given as “less than 1%”.
